From the RNAGym collection of RNA variant scans (doi:10.1126/science.aae0568)
Variants at the floor of the assay were thinned out.

B1: tRNA (parent)
chain: GUUCCGUUGGCGUAAUGGUAACGCGUCUCCCUCCUAAGGAGAAGACUGCGGGUUCGAGUCCCGUACGGAACG

Variants of: B1
Assay: yeast fitness relative to wild type (ratio to wild type); higher = fitter; tRNA-Arg(CCU), competitive growth, 37 C, YPD
Summary of the method: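 Variants of the tRNA-Arg(CCU) gene, chemically synthesised with a 3% per-site mutation rate at 69 sites, were placed at the native genomic locus in Saccharomyces cerevisiae. The pooled strains were competed in YPD at 37°C for 24 hours in six parallel replicates. Gene amplicons from the start population and from each end population were read by 100-nucleotide paired-end sequencing. Darwinian fitness relative to wild type came from changes in genotype frequencies; genotypes needed ≥ 100 starting reads, and estimates < 0.5 were set to 0.5.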

Row | Variant | yeast fitness
1 | A14G C30U A43C G52A | ≤ 0.5
2 | A14G C22A A57U | ≤ 0.5
3 | A14G A15C G67U | 0.62
4 | A14C U64A | 0.651
5 | A14G A15G A37G A45U C66U | ≤ 0.5
6 | A14G G25A | 0.856
7 | A14G G25C | 0.976
8 | A14G C30A C34G C62U | ≤ 0.5
9 | A14G A15C A21G C46A A69U | ≤ 0.5
10 | A14G C24G A36C A70C | ≤ 0.5
11 | A14G C22G C29G G41C | ≤ 0.5
12 | A14G A42G C55A | ≤ 0.5
13 | A14G A20C C31U C46G | ≤ 0.5
14 | A14G G17C C24U C49U A69U | ≤ 0.5
15 | A14G G50C A69U | ≤ 0.5
16 | A14G G23A C27G | ≤ 0.5
17 | A14G G17C C55A | ≤ 0.5
18 | A14G A21G U53C A57C A69U | ≤ 0.5
19 | A14G A15U C61U | ≤ 0.5
20 | A14C U47C A70U | 0.614
21 | A14G C27A U54G G68C | ≤ 0.5
22 | A14G G25A U32A | 0.56
23 | A14G G58C A65C | 0.593
24 | A14G A15G G56A | 0.567

Row | Variant | yeast fitness
25 | A14G C24U | 0.784
26 | A14G G38A A43G | ≤ 0.5
27 | A14G C22G C33U G58A C60A | 0.51
28 | A14G A21G C22U C27U A45C G48C C61G | ≤ 0.5
29 | A14G C29U A57C | ≤ 0.5
30 | A14G C29U G41A U54G A69U | 0.621
31 | A14G C22G C30A | 0.528
32 | A14G C31U A42U A69U | 0.544
33 | A14G C27A | 0.916
34 | A14G C27U | 0.974
35 | A14G C22U C34U G51C G58A | ≤ 0.5
36 | A14G C30G A36C A69U | ≤ 0.5
37 | A14G G44A | 0.894
38 | A14G G44C | 0.928
39 | A14G A20C A21U U28C | ≤ 0.5
40 | A14G C24U G63C | ≤ 0.5
41 | A14G C31U C55A | 0.552
42 | A14G C22G A70C | 0.637
43 | A14G C22A C27A C29U A42C | ≤ 0.5
44 | A14G A45U A69C | 0.748
45 | A14G G23A C29G G68C | ≤ 0.5
46 | A14G C24U A36C A43U A69U | ≤ 0.5
47 | A14G A65G | 0.887
48 | A14G G48A G68A | ≤ 0.5

Row | Variant | yeast fitness
49 | A14G G23C | 0.692
50 | A14G G23A | 0.559
51 | A14G G23A C34A | ≤ 0.5
52 | A14G A42U C55U U59C G63A A65C | ≤ 0.5
53 | A14G G18C G52C C55A | ≤ 0.5
54 | A14G C62G G68A | ≤ 0.5
55 | A14C U47A | 0.701
56 | A14G A40U G44A A65U | ≤ 0.5
57 | A14G C49A C61U C62G | ≤ 0.5
58 | A14G U16C | 0.897
59 | A14G G17C C24U A69U | ≤ 0.5
60 | A14G A15U A45U | ≤ 0.5
61 | A14G C46A A57G | 0.743
62 | A14G G39C A70U | 0.717
63 | A14G A15C C46A | 0.578
64 | A14G G25A C30A A42C | ≤ 0.5
65 | A14G A20U A36U G51C G52C | ≤ 0.5
66 | A14G C30G A42U A45G A69U | ≤ 0.5
67 | A14G G58C | 0.989
68 | A14G C33U U47A G51C C62U | 0.514
69 | A14G A21U G68C | ≤ 0.5
70 | A14G G48C G50A | 0.546
71 | A14C U54C | 0.702
72 | A14C U54G | ≤ 0.5

Row | Variant | yeast fitness
73 | A14G A36U G58C | ≤ 0.5
74 | A14G C24G C31U U47C C55A | ≤ 0.5
75 | A14G C31G A45G G56U | ≤ 0.5
76 | A14G A15U U28A C33G G41C G56A | 0.589
77 | A14G C31G C33U G38C G58C C66G | ≤ 0.5
78 | A14G C61U A70U | 0.835
79 | A14G C31U C55A G67A A70G | ≤ 0.5
80 | A14G C29G A43U C46U | ≤ 0.5
81 | A14G C30U C46U G50A | 0.602
82 | A14G C27G C31U | 0.501
83 | A14G G17A | 0.735
84 | A14C U47C C55U G68C | ≤ 0.5
85 | A14G G25A A40U C49U C60A G63A | ≤ 0.5
86 | A14G C33U A43G | ≤ 0.5
87 | A14G G44A A57U | 0.576
88 | A14G A69C | 0.729
89 | A14G C34G | 0.608
90 | A14G A36G | 0.8
91 | A14G C29U A65G | 0.555
92 | A14G A15C G17A A69C A70G | 0.562
93 | A14G G18A U32A G44A A65C | ≤ 0.5
94 | A14G G25A A69U | 0.77
95 | A14G A37U C61A | ≤ 0.5
96 | A14G A43C C66G A69U | ≤ 0.5

Row | Variant | yeast fitness
97 | A14G A21C A37G | 0.562
98 | A14G A40C C55A C66A | ≤ 0.5
99 | A14G G56A G67C | ≤ 0.5
100 | A14G C31G C33U G38C G58C G67U | ≤ 0.5
101 | A14G C22U C33G | ≤ 0.5
102 | A14G A21U G23A A37U | ≤ 0.5
103 | A14G U16A C24G A45G C62A A69C | ≤ 0.5
104 | A14G A36C A69C | ≤ 0.5
105 | A14C U47A G52A | ≤ 0.5
106 | A14G G67C | 0.763
107 | A14G A37U | 0.584
108 | A14G G23A A40U A42C G58C | ≤ 0.5
109 | A14G A70C | 0.803
110 | A14G A70G | 0.861
111 | A14G A20U U35C G38A A43C | 0.635
112 | A14G G48A C61A G68U | ≤ 0.5
113 | A14G G17A A37U C62G | ≤ 0.5
114 | A14G G39C U47C | ≤ 0.5
115 | A14G C22G U35C A57C | ≤ 0.5
116 | A14G A42G | 0.778
117 | A14G A42C | 0.762
118 | A14G A45C C66U | 0.582
119 | A14G G23C C29A | ≤ 0.5
120 | A14G G17A A37G | 0.536

Row | Variant | yeast fitness
121 | A14G C24A G25A C31A | ≤ 0.5
122 | A14G C27G C34G A37U C61G | ≤ 0.5
123 | A14G A15G G44A | ≤ 0.5
124 | A14G G17C G39A | ≤ 0.5
125 | A14G A43U A65U | 0.748
126 | A14G C34A C49U G51C C61U | ≤ 0.5
127 | A14G C24G G25A A43G C49A | ≤ 0.5
128 | A14G C24U A45C G51U U59C | ≤ 0.5
129 | A14G A20C C66U | 0.665
130 | A14G C27G C61U | ≤ 0.5
131 | A14G C22G U35G A40C A70U | ≤ 0.5
132 | A14G G25C C31U | 0.692
133 | A14G C49U U64A | 0.537
134 | A14G A40U | 0.904
135 | A14G A40C | 1
136 | A14G A40G | 0.856
137 | A14G C61A A69C | ≤ 0.5
138 | A14G C27G C34G A37U U64A A70C | 0.522
139 | A14G C24A C34G G38C | ≤ 0.5
140 | A14G G18A A21U U26C G48A | ≤ 0.5
141 | A14G C24U U26G | ≤ 0.5
142 | A14G C55U | 0.553
143 | A14G C55A | ≤ 0.5
144 | A14G C29U A45U | 0.626

Row | Variant | yeast fitness
145 | A14G A15C | 0.733
146 | A14G A15G | 0.917
147 | A14G G44A G67C | ≤ 0.5
148 | A14G C31G U54G A57C C62U | ≤ 0.5
149 | A14G C29U C62U A70U | 0.536
150 | A14G C46G G51C | ≤ 0.5
151 | A14G G41A | 0.981
152 | A14C U59A | 0.746
153 | A14G C31G A37U | 0.533
154 | A14G C34A G38C G48A A69C | ≤ 0.5
155 | A14G A43U G50U G68C | ≤ 0.5
156 | A14G C46U G50C C55U A57U C62G | 0.571
157 | A14G C24U G67C | 0.54
158 | A14G C22A C27A C29U A42C A57U C60A | ≤ 0.5
159 | A14G A21C C30G C55G G67U | 0.534
160 | A14G G23A G38C C46U | 0.621
161 | A14G C31G A37U A65U | 0.529
162 | A14G A20G U47A G58C | ≤ 0.5
163 | A14G G18A U26A A70C | ≤ 0.5
164 | A14G G50C C66U | ≤ 0.5
165 | A14G G17C G58C | ≤ 0.5
166 | A14G C22U C46G C60G | ≤ 0.5
167 | A14G G68U A70U | ≤ 0.5
